Experimental findings from ChEMBL document CHEMBL1140884, “Oligodeoxyribonucleotide-based antagonists for Toll-like receptors 7 and 9” (2009) are described below.

Active and inactive are the calls of the source. The calls are words filed in the database; no cut-off is given here.

Common to all, as to assay type: functional, cell-based
Assay [1] concerns the target T1, Toll-like receptor 9 (Mus musculus) (UniProt Q9EQU3).
T1 sequence (whole entry): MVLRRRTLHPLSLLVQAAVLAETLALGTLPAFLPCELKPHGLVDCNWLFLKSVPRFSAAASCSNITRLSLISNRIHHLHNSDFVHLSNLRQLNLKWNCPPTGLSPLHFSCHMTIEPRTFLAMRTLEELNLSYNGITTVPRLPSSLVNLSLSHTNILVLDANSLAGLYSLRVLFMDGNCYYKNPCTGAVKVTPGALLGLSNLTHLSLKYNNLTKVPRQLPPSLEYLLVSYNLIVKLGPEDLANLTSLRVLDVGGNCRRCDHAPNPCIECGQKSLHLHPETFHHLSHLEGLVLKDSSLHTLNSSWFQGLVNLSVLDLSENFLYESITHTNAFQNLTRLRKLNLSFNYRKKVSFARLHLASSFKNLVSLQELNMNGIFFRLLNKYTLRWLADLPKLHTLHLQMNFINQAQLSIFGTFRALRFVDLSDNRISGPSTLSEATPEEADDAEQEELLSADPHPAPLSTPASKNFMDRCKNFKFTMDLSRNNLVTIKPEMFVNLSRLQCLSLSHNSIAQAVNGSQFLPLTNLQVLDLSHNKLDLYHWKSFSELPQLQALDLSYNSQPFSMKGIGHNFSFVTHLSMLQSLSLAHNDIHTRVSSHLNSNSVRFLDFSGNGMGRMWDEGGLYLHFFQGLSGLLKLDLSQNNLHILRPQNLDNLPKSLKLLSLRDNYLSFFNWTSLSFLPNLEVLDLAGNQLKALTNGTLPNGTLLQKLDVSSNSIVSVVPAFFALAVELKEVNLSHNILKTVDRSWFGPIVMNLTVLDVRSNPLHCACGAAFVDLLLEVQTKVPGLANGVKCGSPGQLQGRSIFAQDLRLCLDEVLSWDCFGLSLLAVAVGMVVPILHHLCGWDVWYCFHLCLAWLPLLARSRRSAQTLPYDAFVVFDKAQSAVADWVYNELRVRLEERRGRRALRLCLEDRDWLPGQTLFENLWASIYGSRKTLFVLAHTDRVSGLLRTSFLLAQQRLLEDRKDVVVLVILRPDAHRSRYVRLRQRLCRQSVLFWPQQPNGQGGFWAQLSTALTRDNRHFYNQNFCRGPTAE
The assay is described as follows: Agonist activity at mouse TLR9 expressed in HEK293 cells assessed as activation of NF-kappaB at 10 ug/mL by SEAP reporter gene assay. In short, it runs like this: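 HEK293 cells stably expressing mouse TLR9 were transiently transfected with a SEAP reporter for 6 h. Compounds were added at 10 µg/mL for 18 h. SEAP was read with Quanti-Blue substrate and expressed as fold change in NF-κB activity.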
A general note: Reporter assays use an easily measured gene product as a stand-in for the process of interest.

Assay [2] deals with T1, Toll-like receptor 9 (Mus musculus). The assay is described as follows: Antagonist activity at mouse TLR9 expressed in HEK293 cells assessed as inhibition of 5'-CTATCTGACGTTCTCTGT-3'-induced NF-kappaB activation by SEAP reporter gene assay. In short, it runs like this:
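Mouse TLR9-HEK293 cells were transfected with a SEAP reporter for 6 h. They were then stimulated for 18 h with agonist (0.25 or 0.5 µg/mL) plus increasing antagonist concentrations or set agonist:antagonist ratios. Quanti-Blue read-out, reported as % NF-κB activity with agonist alone as 100%.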

For assay [3] the target is unchanged. Put plainly: Antagonist activity at TLR9 in mouse J774 cells assessed as inhibition of 5'-TCTGACRTTCT-X-TCTTRCAGTCT-3'-induced NF-kappaB activation pretreated for 1 hr. The method in brief: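 J774 cells at 5×10^6 cells/well were preincubated with antagonist for 1 h. Agonist was then added: TLR9 agonist 1 µg/mL, an RNA-based TLR7/8 agonist, or LPS 100 ng/mL. Antagonist was used at 5–40 µg/mL or at the indicated agonist ratios. Nuclear extracts were taken 1 h after agonist and analysed by EMSA.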

The target is the same in assay [4]. The assay is described as follows: Agonist activity at TLR9 in mouse J774 cells assessed as of NF-kappaB activation. In short, it runs like this:
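Murine J774 macrophages grown in DMEM with 10% FBS and plated at 5×10^6 cells/well. Nuclear extracts taken 1 h after agonist addition. NF-κB detected by EMSA on native polyacrylamide gels with autoradiography.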

On to `Cc1cn([C@@H]2O[C@H](COP(=O)(S)O[C@H]3C[C@H](n4ccc(N)nc4=O)O[C@@H]3COP(=O)(S)O[C@H]3C[C@H](n4cc(C)c(=O)[nH]c4=O)O[C@@H]3COP(=O)(S)O[C@H]3C[C@H](n4ccc(N)nc4=O)O[C@@H]3COP(=O)(S)O[C@H]3C[C@H](n4cc(C)c(=O)[nH]c4=O)O[C@@H]3COP(=O)(S)O[C@H]3C[C@H](n4cc(C)c(=O)[nH]c4=O)O[C@@H]3COP(=O)(S)O[C@H]3C[C@H](n4cnc5c(=O)[nH]c(N)nc54)O[C@@H]3COP(=O)(S)O[C@H]3C[C@H](n4ccc(N)nc4=O)O[C@@H]3COP(=O)(S)O[C@H]3C[C@H](n4cnc5c(N)ncnc54)O[C@@H]3COP(=O)(S)O[C@H]3C[C@H](n4cnc5c(=O)[nH]c(N)nc54)O[C@@H]3COP(=O)(S)O[C@H]3C[C@H](n4cc(C)c(=O)[nH]c4=O)O[C@@H]3COP(=O)(S)O[C@H]3C[C@H](n4ccc(N)nc4=O)O[C@@H]3COP(=O)(S)O[C@H]3C[C@H](n4cc(C)c(=O)[nH]c4=O)O[C@@H]3COP(=O)(S)O[C@H]3C[C@H](n4cnc5c(N)ncnc54)O[C@@H]3COP(=O)(S)O[C@H]3C[C@H](n4cc(C)c(=O)[nH]c4=O)O[C@@H]3COP(=O)(S)O[C@@H]3C[C@@H](n4ccc(N)nc4=O)O[C@H]3CO)[C@@H](OP(=O)(S)OC[C@H]3O[C@@H](n4cnc5c(=O)[nH]c(N)nc54)C[C@@H]3OP(=O)(S)OC[C@H]3O[C@@H](n4cc(C)c(=O)[nH]c4=O)C[C@@H]3O)[C@H]2O)c(=O)[nH]c1=O` (some centres not stated), for which the result in assay [1] was Active. Further, the outcome in assay [2] was inactive. With `CO[C@@H]1[C@H](OP(=O)(S)OC[C@H]2O[C@@H](n3ccc(N)nc3=O)C[C@@H]2OP(=O)(S)OC[C@H]2O[C@@H](n3cc(C)c(=O)[nH]c3=O)C[C@@H]2OP(=O)(S)OC[C@H]2O[C@@H](n3ccc(N)nc3=O)C[C@@H]2OP(=O)(S)OC[C@H]2O[C@@H](n3cc(C)c(=O)[nH]c3=O)C[C@@H]2OP(=O)(S)OC[C@H]2O[C@@H](n3cnc4c(=O)[nH]c(N)nc43)C[C@@H]2OP(=O)(S)OC[C@H]2O[C@@H](n3cc(C)c(=O)[nH]c3=O)C[C@@H]2O)[C@@H](COP(=O)(S)O[C@H]2[C@@H](OC)[C@H](n3ccc(=O)[nH]c3=O)O[C@@H]2COP(=O)(S)O[C@H]2C[C@H](n3cnc4c(=O)[nH]c(N)nc43)O[C@@H]2COP(=O)(S)O[C@H]2C[C@H](n3ccc(N)nc3=O)O[C@@H]2COP(=O)(S)O[C@H]2C[C@H](n3cnc4c(N)ncnc43)O[C@@H]2COP(=O)(S)O[C@H]2C[C@H](n3cnc4c(=O)[nH]c(N)nc43)O[C@@H]2COP(=O)(S)O[C@H]2C[C@H](n3cc(C)c(=O)[nH]c3=O)O[C@@H]2COP(=O)(S)O[C@H]2C[C@H](n3ccc(N)nc3=O)O[C@@H]2COP(=O)(S)O[C@H]2C[C@H](n3cc(C)c(=O)[nH]c3=O)O[C@@H]2COP(=O)(S)O[C@H]2C[C@H](n3cnc4c(N)ncnc43)O[C@@H]2COP(=O)(S)O[C@H]2C[C@H](n3cc(C)c(=O)[nH]c3=O)O[C@@H]2COP(=O)(S)O[C@@H]2C[C@@H](n3ccc(N)nc3=O)O[C@H]2CO)O[C@H]1n1ccc(=O)[nH]c1=O` (some centres not stated), the result in assay [1] was Active. For `Cc1cn([C@H]2C[C@H](OP(=O)(S)OC[C@H]3O[C@@H](n4ccc(N)nc4=O)C[C@@H]3OP(=O)(S)OC[C@H]3O[C@@H](n4cc(C)c(=O)[nH]c4=O)C[C@@H]3OP(=O)(S)OC[C@H]3O[C@@H](n4cnc5c(=O)[nH]c(N)nc54)C[C@@H]3OP(=O)(S)OC[C@H]3O[C@@H](n4cc(C)c(=O)[nH]c4=O)C[C@@H]3O)[C@@H](COP(=O)(S)O[C@H]3C[C@H](n4ccc(N)nc4=O)O[C@@H]3COP(=O)(S)O[C@H]3C[C@H](n4cc(C)c(=O)[nH]c4=O)O[C@@H]3COP(=O)(S)O[C@H]3C[C@H](n4cc(C)c(=O)[nH]c4=O)O[C@@H]3COP(=O)(S)O[C@H]3C[C@H](n4cnc5c(=O)[nH]c(N)nc54)O[C@@H]3COP(=O)(S)O[C@H]3C[C@H](n4ccc(N)nc4=O)O[C@@H]3COP(=O)(S)O[C@H]3C[C@H](n4cc(C)c(=O)[nH]c4=O)O[C@@H]3COP(=O)(S)O[C@H]3C[C@H](n4cnc5c(=O)[nH]c(N)nc54)O[C@@H]3COP(=O)(S)O[C@H]3C[C@H](n4cc(C)c(=O)[nH]c4=O)O[C@@H]3COP(=O)(S)O[C@H]3C[C@H](n4ccc(N)nc4=O)O[C@@H]3COP(=O)(S)O[C@H]3C[C@H](n4cc(C)c(=O)[nH]c4=O)O[C@@H]3COP(=O)(S)O[C@H]3C[C@H](n4cnc5c(N)ncnc54)O[C@@H]3COP(=O)(S)O[C@H]3C[C@H](n4cc(C)c(=O)[nH]c4=O)O[C@@H]3COP(=O)(S)O[C@@H]3C[C@@H](n4ccc(N)nc4=O)O[C@H]3CO)O2)c(=O)[nH]c1=O` (some centres not stated), in assay [1], the outcome was Active.

With `CO[C@@H]1[C@H](OP(=O)(S)OC[C@H]2O[C@@H](n3ccc(N)nc3=O)C[C@@H]2OP(=O)(S)OC[C@H]2O[C@@H](n3ccc(N)nc3=O)C[C@@H]2OP(=O)(S)OC[C@H]2O[C@@H](n3cc(C)c(=O)[nH]c3=O)C[C@@H]2OP(=O)(S)OC[C@H]2O[C@@H](n3cc(C)c(=O)[nH]c3=O)C[C@@H]2OP(=O)(S)OC[C@H]2O[C@@H](n3ccc(N)nc3=O)C[C@@H]2OP(=O)(S)OC[C@H]2O[C@@H](n3cc(C)c(=O)[nH]c3=O)C[C@@H]2OP(=O)(S)OC[C@H]2O[C@@H](n3ccc(N)nc3=O)C[C@@H]2OP(=O)(S)OC[C@H]2O[C@@H](n3cc(C)c(=O)[nH]c3=O)C[C@@H]2OP(=O)(S)OC[C@H]2O[C@@H](n3cnc4c(=O)[nH]c(N)nc43)C[C@@H]2OP(=O)(S)OC[C@H]2O[C@@H](n3cc(C)c(=O)[nH]c3=O)C[C@@H]2O)[C@@H](COP(=O)(S)O[C@H]2[C@@H](OC)[C@H](n3cnc4c(=O)[nH]c(N)nc43)O[C@@H]2COP(=O)(S)O[C@H]2C[C@H](n3cc(C)c(=O)[nH]c3=O)O[C@@H]2COP(=O)(S)O[C@H]2C[C@H](n3ccc(N)nc3=O)O[C@@H]2COP(=O)(S)O[C@H]2C[C@H](n3cc(C)c(=O)[nH]c3=O)O[C@@H]2COP(=O)(S)O[C@H]2C[C@H](n3cnc4c(N)ncnc43)O[C@@H]2COP(=O)(S)O[C@H]2C[C@H](n3cc(C)c(=O)[nH]c3=O)O[C@@H]2COP(=O)(S)O[C@@H]2C[C@@H](n3ccc(N)nc3=O)O[C@H]2CO)O[C@H]1n1cnc2c(N)ncnc21` (some centres not stated), the outcome in assay [1], in assay [3] and in assay [4] was inactive.
